Reference: ChEMBL document CHEMBL3872263, “Synthesis and biological evaluation of phosphate isosters of fosmidomycin and analogs as inhibitors of Escherichia coli and Mycobacterium smegmatis 1-deoxyxylulose 5-phosphate reductoisomerases” (Bioorg Med Chem, 2017)

Key:
[1] = Inhibition of Escherichia coli His6-tagged DXR preincubated for 2 mins in presence of NADPH followed by DXP substrate addition
Summary of the method: (§1)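 Recombinant His-tagged DXR was assayed at 37°C in 50 mM Tris/HCl pH 7.5 with 3 mM MgCl2 and 2 mM DTT. The enzyme was pre-incubated for 2 min with NADPH and the inhibitor at a range of concentrations, then DXP was added to start the reaction and residual activity was measured. IC50 was read from a plot of percent residual activity versus log inhibitor concentration.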

[2] = test system: Escherichia coli; experiment: Growth inhibition of Escherichia coli XL1 blue at 400 nmol/disc incubated overnight by paper disc diffusion method; assay type: functional
Summary of the method: (§2)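 Paper disc diffusion on E. coli XL1 Blue growing on LB-agar; 6 mm paper discs impregnated with test compound at the stated amount per disc; plates incubated overnight at 37°C, then growth inhibition read.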

[3] = test system: Escherichia coli; experiment: Growth inhibition of Escherichia coli XL1 blue at 2 nmol/disc incubated overnight by paper disc diffusion method; assay type: functional; summary of the method: as §2
[4] = Inhibition of Mycobacterium smegmatis His6-tagged DXR preincubated for 2 mins in presence of NADPH followed by DXP substrate addition; parameters: species or system Mycolicibacterium smegmatis; summary of the method: as §1
[5] = test system: Escherichia coli; experiment: Activity at Escherichia coli DXR assessed as ratio of Kcat to Km […] in presence of NADPH by Lineweaver-burk plot method
[6] = test system: Escherichia coli; experiment: Growth inhibition of Escherichia coli XL1 blue at 160 nmol/disc incubated overnight by paper disc diffusion method; assay type: functional
Summary of the method: (§3)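 Paper disc diffusion assay on E. coli XL1 Blue grown in LB agar. 6 mm paper discs were impregnated with the stated amount of compound, and plates were incubated overnight at 37°C.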

[7] = test system: Escherichia coli; experiment: Growth inhibition of Escherichia coli XL1 blue at 100 nmol/disc incubated overnight by paper disc diffusion method; assay type: functional; summary of the method: as §3
[8] = test system: Escherichia coli; experiment: Growth inhibition of Escherichia coli XL1 blue at 80 nmol/disc incubated overnight by paper disc diffusion method; assay type: functional; summary of the method: as §2
[9] = test system: Escherichia coli; experiment: Growth inhibition of fosmidomycin resistant Escherichia coli incubated overnight by paper disc diffusion method; assay type: functional

SMILES	IC50 [1] [µM]	IC50 [4] [µM]	other results
O=C(CCCP(=O)(O)O)NO	0.17		diameter of the inhibition zone (DIZ) [2]: 12 mm
CC(=O)N(O)CCCP(=O)(O)O [FR-900098]	0.004		diameter of the inhibition zone (DIZ) [3]: 32 mm
O=C(CCOP(=O)(O)O)NO	2.6	9.2	diameter of the inhibition zone (DIZ) [2]: <10 mm
CC(=O)[C@@H](O)[C@H](O)COP(=O)(O)O			kcat/Km [5]: 412000 M⁻¹ s⁻¹
CN(O)C(=O)CCOP(=O)(O)O	0.046	0.233	diameter of the inhibition zone (DIZ) [6]: 20 mm
CC(=O)N(O)CCOP(=O)(O)O	0.077	0.279	diameter of the inhibition zone (DIZ) [7]: 27 mm
CN(O)C(=O)CCCP(=O)(O)O	0.048		diameter of the inhibition zone (DIZ) [8]: 30 mm; diameter of the inhibition zone (DIZ) [9]: 18 mm
O=CN(O)CCOP(=O)(O)O	0.342	2.1	diameter of the inhibition zone (DIZ) [6]: 24 mm
CC(=O)[C@@H](O)[C@H](O)CCP(=O)(O)O			kcat/Km [5]: 11700 M⁻¹ s⁻¹
O=CN(O)CCCP(=O)(O)O [FOSMIDOMYCIN]	0.042		diameter of the inhibition zone (DIZ) [3]: 34 mm
